Measured values as given in PubChem BioAssay AID588627 (Johns Hopkins Ion Channel Center, 2011).
The campaign covered roughly 310,000 compounds. About 1,400 (0.45%) were called active.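 How the source made its calls: active means calcium response B-score plate-corrected fluorescence ratio at least 3 library SD, with starting fluorescence B-score inside 5 SD; inactive means the rest.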 The sample as a whole holds a higher share of actives than the screen did.

Target: Mas-related G-protein coupled receptor member X1 (Homo sapiens) (UniProt Q96LB2)
Assay: MrgX1 activation via calcium signaling – HEK293 cells, Fluo-4 calcium flux, primary screen (AID 588627);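 on B-score: B-score of the peak-minus-trough calcium fluorescence change over baseline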
Settings: Fluo-4 calcium fluorescence, agonist mode, at 10 µM; hits give high values
Method in brief: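 Material: HEK293 cells stably expressing human MrgX1 receptor | Quantity: 15,000 cells per well | Times: Cells plated overnight, dye loaded 0.5 h 37 °C, 0.5 h room temperature | Measured by: Kinetic Fluo-4 NW fluorescence of intracellular calcium | Control set: Positive and negative controls per plate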

Mas-related G-protein coupled receptor member X1 (Homo sapiens), sequence (Q96LB2 whole entry, looked up): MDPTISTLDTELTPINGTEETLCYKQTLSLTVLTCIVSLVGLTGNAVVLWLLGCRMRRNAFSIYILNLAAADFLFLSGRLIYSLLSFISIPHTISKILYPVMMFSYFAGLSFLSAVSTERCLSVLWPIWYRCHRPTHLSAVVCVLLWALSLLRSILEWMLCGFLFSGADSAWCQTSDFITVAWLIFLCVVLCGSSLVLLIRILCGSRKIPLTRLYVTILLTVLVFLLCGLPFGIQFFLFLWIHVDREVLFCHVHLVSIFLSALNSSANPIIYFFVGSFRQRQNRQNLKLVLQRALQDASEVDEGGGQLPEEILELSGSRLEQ

SMILES	B-score
O=C(Nc1ccccc1)c1nnsc1S(=O)(=O)c1ccc(Cl)cc1	33.9 (active)
S=C1Nc2cc(Cl)ccc2Sc2ccccc21	inactive
Cc1ccc(CSCC(=O)N(C)CC(=O)Nc2cccc(F)c2)cc1	inactive
CCn1c(SCC(=O)Nc2ccc(C)cc2)nc2nc3c(cc2c1=O)CCCC3	inactive
COc1cc(OC)cc(C(=O)N[C@H](C(=O)OCC(=O)NC(C)c2ccccc2)C(C)C)c1 (stereo partly specified)	36 (active)
Cc1ccc(S(=O)(=O)NC2CCCCCC2)cc1C(N)=O	inactive
O=C(C[n+]1ccc2c(c1)nnn2-c1ccccc1)c1ccc(Cl)cc1	inactive
O=C(Nc1ccc(Cl)cc1)C1c2cccc[n+]2CC(=O)N1Cc1ccc2c(c1)OCO2 (stereo unspecified)	inactive
O=C(Cc1csc(Nc2nc(=S)[nH]c3ccccc23)n1)NCCCN1CCN(c2cccc(Cl)c2)CC1	inactive
O=C(NCc1cccnc1)c1cnc2ccccc2n1	inactive
Cc1c(C)c2c(OCC(=O)NCCCO)cc3c(c2oc1=O)CCC(C)(C)O3	inactive
CN(Cc1nc2ccccc2c(=O)[nH]1)Cc1cc(=O)oc2ccc3ccccc3c12	inactive
Cc1ccc2nc(/C(C#N)=C\c3ccc(OC(=O)c4cccs4)cc3)[nH]c2c1	inactive
COc1cc(/C=C(\C#N)c2nc3ccccc3[nH]2)ccc1O	58.8 (active)
Cc1[nH]n(-c2cccc(Cl)c2)c(=O)c1/C=N/n1c(C)nc2ccccc2c1=O	inactive
CCN1/C(=C\c2ccc3ccccc3[n+]2CC)Sc2cc(C)ccc21	inactive

SMILES	B-score
CCN(CC)c1ccc2oc(=O)c(C)nc2c1	27 (active)
COc1ccc2c(c1)OC(O)(C(F)(F)C(F)F)CC2=O (stereo unspecified)	79.7 (active)
COCOc1cc(O)c(C(=O)/C=C/c2ccc(OCOC)c(OCOC)c2)c(OCOC)c1	inactive
Cc1ccc(CNC(=O)CCC(=O)N2CC(C)Sc3ccccc32)cc1 (stereo unspecified)	inactive
CCC(C)(C(=O)NC1CCCC1)N(C(=O)CNC(C)=O)c1ccc(C)cc1 (stereo unspecified)	inactive
COc1ccc(OC)c(C(=O)c2ccc(C(=O)O)cc2)c1	inactive
COc1ccccc1N1CC(C(=O)Nc2nnc(SCC(=O)NC(C)C)s2)CC1=O (stereo unspecified)	inactive
Cc1ccc(C(=O)NNC(=O)C(C)Oc2ccc3ccccc3c2)o1 (stereo unspecified)	inactive
COc1ccc(C)cc1N(CC(=O)N1CCCC1)S(=O)(=O)c1ccccc1	inactive
Cc1cc(C(=O)NNC(=S)Nc2ccccc2C)cs1	inactive
CCCOc1ccc(Cn2ccnc2)cc1[N+](=O)[O-]	inactive
CN(C)/N=C/c1cc(Cl)cc([N+](=O)[O-])c1O	inactive
COc1ccc(C(=O)NNC(=S)NC(=O)c2ccccc2)cc1	113 (active)
COc1ccc(C(=O)NC(=S)NC2CCCCC2)cc1	inactive
O=C(COC(=O)CNS(=O)(=O)c1ccccc1)NC12CC3CC(CC(C3)C1)C2	inactive
